# Results reported in paper PMC6714607 (ACS Omega, 2019).
# How the values were obtained:
# Assay type in all cases: cell-based
# [1] = test system: THESCs uterus (immortalized fibroblast) cells; assay: XTT cell viability assay, THESCs uterus; details: 1 μM, 72 h, 37 °C, triplicates in 96-well plates
# In short: (§1)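 Cells were grown in DMEM with 10% FCS and penicillin/streptomycin, then seeded at 3×10^3 per well in 96-well plates. After 24 h attachment, the medium was replaced and conjugate or its scrambled-sequence control was added. Plates were incubated 72 h at 37 °C in humidified 5% CO2, and proliferation was read by XTT assay per the kit instructions.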
# [2] = test system: normal uterus human fibroblast cells produced from a patient (Nf08 uterus); assay: XTT cell viability assay, Nf08 uterus; details: 1 μM, 72 h, 37 °C, triplicates in 96-well plates, Figure S9
# In short: as §1
# [3] = test system: miR-155; assay: miR-155 expression by quantitative RT-PCR after PNA conjugate treatment; details: U87MG cells, 0.5 μM PNA conjugate, 24 h, 37 °C, qRT-PCR in triplicates
# In short: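 U87MG cells were treated with 0.5 μM conjugate or its scrambled-sequence control for 24 h at 37 °C. Total microRNA was isolated, and cDNA was synthesised from 1 μg RNA. miR-155 was quantified by SYBR Green real-time PCR with miR-155-specific primers, in triplicate.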
# [4] = test system: U87MG glioblastoma cells; assay: XTT cell viability assay, U87MG; details: 1 μM, 72 h, 37 °C, triplicates in 96-well plates
# In short: as §1
# [5] = test system: U87MG glioblastoma cells; assay: Colony formation; details: 1.0 μM for 24 h, colonies counted after 2 weeks, triplicates
# In short: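 U87MG cells in DMEM with 10% FCS were treated for 24 h with 1.0 μM conjugate or its scrambled-sequence control. Cells were then seeded at 1000 and 500 per well in triplicate six-well plates. After 14 days, colonies were fixed with 2.5% glutaraldehyde for 10 min, stained with 1% methylene blue and counted. Colony numbers were taken from the triplicate plates.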
# [6] = test system: U87MG cells; assay: FACS analysis of FITC-labeled PNA conjugate uptake; details: 0.5 μM, 2 h
# In short: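 U87MG cells were seeded at 2.0×10^5 per well and left to adhere overnight. They were given 0.5 μM FITC-labelled conjugate in DMEM with 10% FCS for 2 h at 37 °C, either alone, with 10 mM NaN3 plus 10 mM 2-deoxy-D-glucose, or held at 4 °C. Cells were PBS-washed, trypsinised, pelleted, resuspended in cold PBS and filtered. Flow cytometry used 488 nm excitation, gated on untreated cells, and gave the % FITC-positive cells. Each condition was run in two repeats.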
# [7] = test system: U87MG glioblastoma cells; assay: Confocal colocalization with Lyso-Tracker Red and Hoechst; details: 0.5 μM, 3 h, 37 °C, Lyso-Tracker Red and Hoechst staining
# In short: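 U87MG cells were plated 12 h beforehand on glass chamber slides and grown to 70–80% confluence. They were given 0.5 μM FITC-labelled conjugate in fresh complete medium for 3 h at 37 °C under 5% CO2, then washed twice with PBS. Staining was 50 nM LysoTracker Red for 20–30 min at 37 °C, PBS washes, then 0.01 mM Hoechst for 15 min. Cells were fixed in 4% formaldehyde and imaged by confocal laser scanning microscopy.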
substance,measurement,setting,value
5′-ACCCAATCGTCAGATTCCATATA-3′-C9 (head to tail) [C9–PNA-Scr],effect on viability of THESCs uterus cells,[1],negligible effects
same,effect on viability of Nf08 uterus normal human fibroblast cells,[2],negligible effects
5′-ACCCCTATCACAATTAGCATTAA-3′-C9 (head to tail) [C9–PNA],decrease in miR-155 in comparison to the scrambled control,[3],over 80%
same,reduction in cell viability in comparison to the C9–PNA-Scr control,[4],> 80%
same,effect on viability of THESCs uterus cells,[1],negligible effects
same,effect on viability of Nf08 uterus normal human fibroblast cells,[2],negligible effects
same,colony formation,[5],substantial decrease in colony formation
FITC-Ahx-5′-ACCCCTATCACAATTAGCATTAA-3′-C9 (head to tail) [C9–PNA–FITC],cellular uptake at 4 °C (ATP depletion) by FACS,"[6]; 4 °C, versus control at 37 °C, two repeats",clear decrease in cellular uptake
same,cellular uptake with 10 mM NaN3/10 mM 2-deoxy-D-glucose by FACS,"[6]; 37 °C, versus control without inhibitors, two repeats",clear decrease in cellular uptake
same,cellular localization of FITC-labeled PNA,[7],"predominantly found in lysosomes and, to a lesser extent, in nuclei"
same,"cellular uptake by confocal microscopy of stained, fixed cells",[7],strong punctate green signals
FITC-Ahx-5′-ACCCCTATCACAATTAGCATTAA-3′-dK4 [dK4–PNA–FITC],"cellular uptake, change in FITC fluorescence by FACS","[6]; 37 °C, complete medium, flow cytometry 488 nm",almost no change in fluorescence
same,"cellular uptake by confocal microscopy of stained, fixed cells",[7],negligible uptake
